Only some compounds are listed: those with a hit (about 3.7% of all), similar ones and a draw of the others.
KCNQ1 inh: blocks the human KCNQ1 potassium channel; B-score at 10 µM; CHO-K1 KCNQ1, FluxOR thallium flux fluorescence; stronger effect = higher value; 1.3% of 310,000 active; P51787;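 active = compounds whose thallium flux B-score, printed positive for inhibition, exceeds three library SD while starting fluorescence stays within three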;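 note: channel opened by potassium depolarization with thallium stimulus after 20 min compound exposure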
KCNK9 inh-1: blocks the human KCNK9 two-pore domain potassium channel. Q9NPC2. HEK293 KCNK9, FluxOR thallium flux fluorescence; stronger effect = lower value. B-score at 10 µM. 1.2% of 310,000 active. AID 488922;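 active = ratio B-score over 3 SD below the library mean, with starting fluorescence within 5 SD of its mean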;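 note: negative B-score means less thallium flux so channel inhibition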
hERG protect: shields human hERG channel from block by proarrhythmic agents; CHO-hERG, FluxOR thallium flux, dofetilide IC70 present; AID 1511; activation (rescue from dofetilide block), less the hit threshold, % at 10 µM; Q12809; 0.51% of 310,000 active;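 active = activation above the mean of controls blocked by dofetilide plus 5 SD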;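 note: thallium influx through hERG after potassium depolarization seen as dye fluorescence rise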
KCNK3 inh: human KCNK3 channel inhibition, primary screen; O14649; CHO-KCNK3 thallium flux, FluxOR fluorescence; stronger effect = lower value; B-score at 10 µM; 0.84% of 340,000 active;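 active = B-score under library mean minus 4 SD, starting fluorescence ratio at most library mean plus 5 SD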;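 note: more negative B-score means stronger inhibition of thallium flux through KCNK3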
KCNQ1 pot: potentiates or activates the human KCNQ1 potassium channel. CHO-K1 KCNQ1, thallium flux FluxOR fluorescence; stronger effect = higher value. 0.35% of 310,000 active. B-score at 10 µM. AID 2648. P51787;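 active = fluorescence ratio B-score, a plate-corrected score, at least three library SD, with initial intensity B-score within 5 SD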
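Test system: CHO-K1 cells stably expressing KCNQ1 / Medium: assay buffer / Also added: depolarizing K+/Tl+ stimulus, K2SO4 and Tl2SO4 each 12.5 mM in 5x stock / Incubation: 90 min dye loading and 20 min compound exposure, both at room temperature / Signal: thallium influx via FluxOR fluorescence, kinetic imaging / Evaluation: B score of baseline-normalized fluorescence ratio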
Kir21 block: inhibitors of mouse Kir2.1 inward-rectifier potassium channel; P35561; HEK293-Kir2.1, FluxOR thallium flux fluorescence; stronger effect = lower value; B-score at 10 µM; 0.85% of 310,000 active; AID 1672;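 active = fluorescence ratio B-score at or below minus 3 SD of library scores, with starting-brightness B-score within 2 SD, cut at about -4.2 in these data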;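 note: channel flux triggered by added potassium and thallium sulfate stimulus; B-score of peak minus minimum fluorescence over baseline after thallium stimulus; more negative B-score means stronger Kir2.1 block with less thallium influx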
hERG ctr: counter-screen for Kir2.1 inhibitors: effect on human hERG. shares compounds with Kir21 block. hERG-expressing cells, thallium flux. inhibition, % at 10 µM. 20% of 320 active;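 note: host cells are CHO cells stably expressing hERG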
KCNK9 inh-2: tests whether Kir2.1 inhibitors also affect human KCNK9; shares compounds with Kir21 block; AID 2329; KCNK9-expressing cells, ion flux inhibition; 5% of 320 active; inhibition, % at 10 µM
Kir21 ephys inh: inhibitors of mouse Kir2.1 potassium channel; inhibition, % at 25 µM; 71% of 320 active; Kir2.1 cells, automated patch-clamp current inhibition; shares compounds with Kir21 block
* marks the source's active call; other numbers are inactive results; i = inactive; ? = inconclusive; · = not tested or not shown. Unless noted, the rule behind the calls is not given here.

SMILES	KCNQ1 inh	KCNK9 inh-1	hERG protect	KCNK3 inh	KCNQ1 pot	Kir21 block	hERG ctr	KCNK9 inh-2	Kir21 ephys inh
COc1ccc(Cl)cc1NC(=O)CSc1nc(N2CCOCC2)nc(N2CCOCC2)n1	i	i	-14	i	i	-0.07	·	·	·
Cc1cc(NC(=O)CSCC(=O)OC(C)C(=O)c2cc(C)c(C)cc2C)no1 (stereo not given)	i	i	-9	i	i	-6.3*	i	i	18%*
Cc1cc(-c2ccc(S(=O)(=O)N3CCN(C)CC3)s2)on1	i	i	-5	i	i	-0.89	·	·	·
Nc1ncnc2c(C3OC(CO)C(O)C3O)scc12 (stereo not given)	·	·	·	i	·	·	·	·	·
O=C(c1cc(COc2ccc3c(c2)CCCC3)on1)N1CCCC1	i	i	-6	i	i	4.1	i	i	i
CCn1c(CNc2ccc(Cl)cc2)nnc1SCc1ccccc1	i	i	-6	i	i	-6.2*	i	i	i
CC(C)(c1ccccc1)c1ccc(OCCCNCCO)cc1	i	i	-11	i	i	-8.6*	i	i	59%*
Cc1ccc(C)c(OCCCNCc2ccccc2)c1	i	i	-9	i	i	-9.4*	i	i	74%*
Cc1ccc(C)c(Cn2c3ccccc3c3cnn(CC(=O)NCCCN4CCCCC4)c(=O)c32)c1	i	i	-15	i	i	-6.2*	i	i	i
COc1ccc(OC)c(NC(=O)c2ccc3c(c2)OCO3)c1	i	i	-4	i	i	-0.68	·	·	·
CC(=O)N(CCCCl)C(C#N)c1ccccc1 (stereo not given)	i	i	-5	i	i	-1.6	·	·	·
N#CC(c1ccc(O)cc1)c1ncc(C(F)(F)F)cc1Cl (stereo not given)	i	i	-6	i	i	-7.3*	i	i	54%*
COc1ccc(Nc2ccnc3ccccc23)cc1	i	i	-10	i	i	-15*	i	i	82%*
CC(=O)c1ccc(OCc2cc(C(=O)N3CCC(c4ccncc4)CC3)no2)cc1	i	i	-15	i	i	-1.1	·	·	·
O=C1[C@H]2[C@@H](/C=C/c3ccccc3)N3C(=O)CN(Cc4ccccn4)C(=O)[C@@]3(Cc3ccccc3)[C@H]2C(=O)N1c1ccccc1	i	i	-9	i	i	0.26	·	·	·
COc1ccc(N(CC(=O)NCc2ccc3c(c2)OCO3)S(=O)(=O)c2ccc(O)c(C(=O)O)c2)cc1	·	·	·	i	·	·	·	·	·
Clc1ccc(CNC2CCN(Cc3ccccc3)CC2)cc1	i	i	-4	i	i	-13*	58%*	i	55%*
CCSc1nc(C2CC2)cc(-c2ccco2)c1C#N	i	i	-12	i	i	0.32	·	·	·
Cc1cc(NC(=O)CSc2nc3cc(Cl)ccc3c(=O)n2C(C)C)no1	·	·	·	i	·	·	·	·	·
OC1CCCN(Cc2ccc3ccc4cccc5ccc2c3c45)C1 (stereo not given)	i	i	-4	i	i	-5.8*	48%*	i	i
CCn1c(COc2ccc(C)cc2)nnc1SCc1ccc(C#N)cc1	i	i	-13	i	i	-7.9*	i	i	7.3%*
C[C@H](OC(=O)N1CCN(C(c2ccccc2)c2ccccc2)CC1)[C@@H]1O[C@@]2(C)CCC[C@H]1O2	i	i	-6	i	i	-0.14	·	·	·
S=C(NCCCc1ccccc1)Nc1ccccc1	i	i	-5	i	i	-1.6	·	·	·
CN(C)CC#CCOC(c1ccccc1)c1ccccc1	i	i	0	i	i	-6.3*	i	i	45%*
CCN(Cc1ccccc1)S(=O)(=O)c1ccc(C(=O)N(CCCN(C)C)c2nc3ccc(F)cc3s2)cc1	i	i	-26	i	i	-0.53	·	·	·
SMILES	KCNQ1 inh	KCNK9 inh-1	hERG protect	KCNK3 inh	KCNQ1 pot	Kir21 block	hERG ctr	KCNK9 inh-2	Kir21 ephys inh
S=c1nc(C23CC4CC(CC(C4)C2)C3)[nH][nH]1	i	i	-5	i	i	-0.62	·	·	·
Cc1ccc(S(=O)(=O)N2c3ccccc3CC2C)cc1 (stereo not given)	i	i	-15	i	i	-2.5	·	·	·
Cc1ccc2nc3c(c(Nc4ccc(O)cc4)c2c1)CCC3	i	i	-11	i	i	0.46	·	·	·
CCC1CCCCN1C(=S)NC(=O)c1cccc([N+](=O)[O-])c1 (stereo not given)	i	i	20*	i	28*	2.7	i	i	i
O=C(CSCc1cccc(Cl)c1)OCc1nc2ccsc2c(=O)[nH]1	i	i	-8	i	i	0.45	·	·	·
O=C(CN1CCN(Cc2ccc(Cl)cc2)CC1)N1CCc2ccccc21	i	i	-5	i	i	-9.5*	i	i	16%*
O=C(O)COc1ccccc1/C=N/NC(=O)CSc1nc2ccccc2n1Cc1ccccc1Cl	i	i	-2	i	i	2.8	i	i	i
C#CCOc1ccc(Cl)cc1/C=N/O	i	i	-3	i	i	-1.4	·	·	·
COc1ccc(CN(C)CC(O)COC(c2ccc(OC)cc2)c2ccc(OC)cc2)cc1 (stereo not given)	i	i	-17	i	i	-8.7*	75%*	i	i
COc1ccccc1C(=O)Nc1ccon1	i	i	-7	i	i	0.01	·	·	·
O=C(NCCc1ccccc1)c1ccc2c(c1)OCCCO2	i	i	-4	i	i	-0.69	·	·	·
COC(=O)C1=C(C)N=C2SCCC(=O)N2C1c1ccc(OC(=O)c2ccco2)cc1 (stereo not given)	i	i	-5	i	i	-7.2*	i	i	i
COc1cc2c(c(OC)c1OC)C(=O)CO2	·	·	·	i	·	·	·	·	·

Screens as filed in PubChem BioAssay.
